Test results as given in ChEMBL document CHEMBL4689842, “EUbOPEN Chemogenomics Library wave 1” (2021).

System: Fibroblast
Experiment: Multiplex assay against human fibroblast
Format: toxicity, cell-based
Method in brief: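 Live cells carried four stains from seeding: Hoechst33342, BioTracker Green Microtubule Cytoskeleton Dye, MitoTracker Red and Annexin V Alexa Fluor 680. They were imaged on a CQ1 microscope at 37°C and 5% CO2 after compound addition. Using CellPathfinder machine-learning gating, cells were split into Hoechst high-intensity objects or normal cells, normal cells into healthy, pyknosed or fragmented nuclei, and pyknosed cells into mitotic or apoptotic; tubulin, mitochondrial-mass and membrane-permeability phenotypes are per cents of healthy-nucleus cells.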

[1] = 12 h, 1 µM, compound concentration 1 uM, replicate 1
[2] = 12 h, 1 µM, compound concentration 1 uM, replicate 2
[3] = 12 h, 10 µM, compound concentration 10 uM, replicate 1
[4] = 12 h, 10 µM, compound concentration 10 uM, replicate 2
[5] = 24 h, 1 µM, compound concentration 1 uM, replicate 1
[6] = 24 h, 1 µM, compound concentration 1 uM, replicate 2
[7] = 24 h, 10 µM, compound concentration 10 uM, replicate 1
[8] = 24 h, 10 µM, compound concentration 10 uM, replicate 2
[9] = 48 h, 1 µM, compound concentration 1 uM, replicate 1
[10] = 48 h, 1 µM, compound concentration 1 uM, replicate 2
[11] = 48 h, 10 µM, compound concentration 10 uM, replicate 1
[12] = 48 h, 10 µM, compound concentration 10 uM, replicate 2

**Q.** What does the source list for `CNc1nc(NCc2ccc(NS(C)(=O)=O)cc2Cl)cc(-c2ccccn2)n1`?
**A.** Population Apoptotic (%) [1]: 70%; Population Fragmented Nuclei (%) [1]: 22%; Population Healthy Nuclei (%) [1]: 41%; Population Hoechst High Intensity Objects (%) [1]: 7%; Population Membrane Permeable-Phenotype (%) [1]: 22%; Population Mitochondria Different-Phenotype (%) [1]: 4%; Population Mitotic Cells (%) [1]: 29%; Population Normal (%) [1]: 92%; Population Pyknosed Nuclei (%) [1]: 36%; Population Tubulin-Different-Phenotype (%) [1]: 41%; Total Cell Count [1]: 164; Population Apoptotic (%) [2]: 33%; Population Fragmented Nuclei (%) [2]: 11%; Population Healthy Nuclei (%) [2]: 82%; Population Hoechst High Intensity Objects (%) [2]: 8%; Population Membrane Permeable-Phenotype (%) [2]: 0%; Population Mitochondria Different-Phenotype (%) [2]: 9%; Population Mitotic Cells (%) [2]: 66%; Population Normal (%) [2]: 91%; Population Pyknosed Nuclei (%) [2]: 5%; Population Tubulin-Different-Phenotype (%) [2]: 11%; Total Cell Count [2]: 61; Population Apoptotic (%) [3]: 60%; Population Fragmented Nuclei (%) [3]: 23%; Population Healthy Nuclei (%) [3]: 39%; Population Hoechst High Intensity Objects (%) [3]: 17%; Population Membrane Permeable-Phenotype (%) [3]: 21%; Population Mitochondria Different-Phenotype (%) [3]: 15%; Population Mitotic Cells (%) [3]: 39%; Population Normal (%) [3]: 82%; Population Pyknosed Nuclei (%) [3]: 36%; Population Tubulin-Different-Phenotype (%) [3]: 82%; Total Cell Count [3]: 142; Population Apoptotic (%) [4]: 57%; Population Fragmented Nuclei (%) [4]: 6%; Population Healthy Nuclei (%) [4]: 81%; Population Hoechst High Intensity Objects (%) [4]: 9%; Population Membrane Permeable-Phenotype (%) [4]: 12%; Population Mitochondria Different-Phenotype (%) [4]: 32%; Population Mitotic Cells (%) [4]: 42%; Population Normal (%) [4]: 90%; Population Pyknosed Nuclei (%) [4]: 11%; Population Tubulin-Different-Phenotype (%) [4]: 30%; Total Cell Count [4]: 56; Population Apoptotic (%) [5]: 70%; Population Fragmented Nuclei (%) [5]: 25%; Population Healthy Nuclei (%) [5]: 53%; Population Hoechst High Intensity Objects (%) [5]: 11%; Population Membrane Permeable-Phenotype (%) [5]: 23%; Population Mitochondria Different-Phenotype (%) [5]: 7%; Population Mitotic Cells (%) [5]: 29%; Population Normal (%) [5]: 88%; Population Pyknosed Nuclei (%) [5]: 20%; Population Tubulin-Different-Phenotype (%) [5]: 43%; Total Cell Count [5]: 169; Population Apoptotic (%) [6]: 25%; Population Fragmented Nuclei (%) [6]: 8%; Population Healthy Nuclei (%) [6]: 85%; Population Hoechst High Intensity Objects (%) [6]: 1%; Population Membrane Permeable-Phenotype (%) [6]: 0%; Population Mitochondria Different-Phenotype (%) [6]: 11%; Population Mitotic Cells (%) [6]: 75%; Population Normal (%) [6]: 98%; Population Pyknosed Nuclei (%) [6]: 5%; Population Tubulin-Different-Phenotype (%) [6]: 11%; Total Cell Count [6]: 67; Population Apoptotic (%) [7]: 64%; Population Fragmented Nuclei (%) [7]: 31%; Population Healthy Nuclei (%) [7]: 46%; Population Hoechst High Intensity Objects (%) [7]: 27%; Population Membrane Permeable-Phenotype (%) [7]: 18%; Population Mitochondria Different-Phenotype (%) [7]: 18%; Population Mitotic Cells (%) [7]: 35%; Population Normal (%) [7]: 72%; Population Pyknosed Nuclei (%) [7]: 22%; Population Tubulin-Different-Phenotype (%) [7]: 77%; Total Cell Count [7]: 174; Population Apoptotic (%) [8]: 50%; Population Fragmented Nuclei (%) [8]: 20%; Population Healthy Nuclei (%) [8]: 66%; Population Hoechst High Intensity Objects (%) [8]: 10%; Population Membrane Permeable-Phenotype (%) [8]: 4%; Population Mitochondria Different-Phenotype (%) [8]: 26%; Population Mitotic Cells (%) [8]: 50%; Population Normal (%) [8]: 89%; Population Pyknosed Nuclei (%) [8]: 12%; Population Tubulin-Different-Phenotype (%) [8]: 17%; Total Cell Count [8]: 71; Population Apoptotic (%) [9]: 77%; Population Fragmented Nuclei (%) [9]: 29%; Population Healthy Nuclei (%) [9]: 63%; Population Hoechst High Intensity Objects (%) [9]: 17%; Population Membrane Permeable-Phenotype (%) [9]: 23%; Population Mitochondria Different-Phenotype (%) [9]: 7%; Population Mitotic Cells (%) [9]: 22%; Population Normal (%) [9]: 82%; Population Pyknosed Nuclei (%) [9]: 7%; Population Tubulin-Different-Phenotype (%) [9]: 46%; Total Cell Count [9]: 155; Population Apoptotic (%) [10]: 50%; Population Fragmented Nuclei (%) [10]: 28%; Population Healthy Nuclei (%) [10]: 69%; Population Hoechst High Intensity Objects (%) [10]: 8%; Population Membrane Permeable-Phenotype (%) [10]: 4%; Population Mitochondria Different-Phenotype (%) [10]: 2%; Population Mitotic Cells (%) [10]: 50%; Population Normal (%) [10]: 91%; Population Pyknosed Nuclei (%) [10]: 2%; Population Tubulin-Different-Phenotype (%) [10]: 38%; Total Cell Count [10]: 105; Population Apoptotic (%) [11]: 70%; Population Fragmented Nuclei (%) [11]: 29%; Population Healthy Nuclei (%) [11]: 61%; Population Hoechst High Intensity Objects (%) [11]: 36%; Population Membrane Permeable-Phenotype (%) [11]: 20%; Population Mitochondria Different-Phenotype (%) [11]: 12%; Population Mitotic Cells (%) [11]: 30%; Population Normal (%) [11]: 63%; Population Pyknosed Nuclei (%) [11]: 9%; Population Tubulin-Different-Phenotype (%) [11]: 84%; Total Cell Count [11]: 168; Population Apoptotic (%) [12]: 100%; Population Fragmented Nuclei (%) [12]: 27%; Population Healthy Nuclei (%) [12]: 71%; Population Hoechst High Intensity Objects (%) [12]: 41%; Population Membrane Permeable-Phenotype (%) [12]: 15%; Population Mitochondria Different-Phenotype (%) [12]: 3%; Population Mitotic Cells (%) [12]: 0%; Population Normal (%) [12]: 58%; Population Pyknosed Nuclei (%) [12]: 1%; Population Tubulin-Different-Phenotype (%) [12]: 79%; Total Cell Count [12]: 203
